Reference: ChEMBL document CHEMBL2040757, “New N-arylamino biquinoline derivatives: synthesis, antimicrobial, antituberculosis, and antimalarial evaluation” (Eur J Med Chem, 2012)
In brackets after ≈: the same amount, converted by molar mass.

Experiments:
[1] = system: Plasmodium falciparum; test: Antimalarial activity against trophozoite stage of chloroquine-sensitive Plasmodium falciparum 3D7 infected in human erythrocytes after 48 hrs; assay type: functional, organism-based; conditions: 3D7, 48 h
Procedure, shortened: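 Parasites were kept in continuous culture in A+ human erythrocytes in RPMI with 10% human serum. Sorbitol-synchronized trophozoites at 1–2% parasitaemia and 2.5% haematocrit were exposed to serial dilutions (maximum 1 mg/ml; 0.02% final DMSO) for 48 h at 37 °C. Growth inhibition was measured; chloroquine and quinine served as positive controls. IC50 came from duplicate experiments.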

[2] = system: Vibrio cholerae; test: Antibacterial activity against Vibrio cholerae MTCC 3906 by broth microdilution method; assay type: functional
[3] = system: Aspergillus fumigatus; test: Antifungal activity against Aspergillus fumigatus MTCC 3008 by broth microdilution method; assay type: functional
[4] = system: Clostridium tetani; test: Antibacterial activity against Clostridium tetani MTCC 449 by broth microdilution method; assay type: functional
[5] = system: Mycobacterium tuberculosis; test: Growth inhibition of Mycobacterium tuberculosis H37Rv at 6.25 ug/mL after 12 to 28 days relative to control; assay type: functional
[6] = system: Candida albicans; test: Antifungal activity against Candida albicans MTCC 227 by broth microdilution method; assay type: functional
[7] = system: Salmonella typhi; test: Antibacterial activity against Salmonella typhi MTCC 98 by broth microdilution method; assay type: functional, Salmonella enterica subsp. enterica serovar Typhi; conditions: Salmonella enterica
[8] = system: Streptococcus pneumoniae; test: Antibacterial activity against Streptococcus pneumoniae MTCC 1936 by broth microdilution method; assay type: functional
Procedure, shortened: (§1)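 Broth microdilution per NCCLS, with serial dilutions in Mueller Hinton broth and DMSO as diluent. Tubes were incubated overnight at 37 °C. MIC was the lowest concentration giving no visible growth, with the control organism's MIC read to verify concentrations. Tubes without growth were subcultured overnight at 37 °C to judge bacteriostatic versus bactericidal action.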

[9] = system: Bacillus subtilis; test: Antibacterial activity against Bacillus subtilis MTCC 441 by broth microdilution method; assay type: functional; procedure, shortened: as §1
[10] = system: Escherichia coli; test: Antibacterial activity against Escherichia coli MTCC 443 by broth microdilution method; assay type: functional; procedure, shortened: as §1

Compound: COc1ccc(NN2C(N)=C(C#N)C(c3cc4cc(OC)ccc4nc3Cl)C3=C2CC(C)(C)CC3=O)cc1 (stereo not given)
- IC50 [1]: 0.019 µg/mL (≈ 0.0358 µM)
- MIC [2]: 62.5 µg/mL (≈ 118 µM)
- MIC [3]: 500 µg/mL (≈ 943 µM)
- MIC [4]: 200 µg/mL (≈ 377 µM)
- inhibition at 6.25 µg/mL [5]: 7%
- MIC [6]: 500 µg/mL (≈ 943 µM)
- MIC [7]: 50 µg/mL (≈ 94.3 µM)
- MIC [8]: 25 µg/mL (≈ 47.2 µM)
- MIC [9]: 200 µg/mL (≈ 377 µM)
- MIC [10]: 100 µg/mL (≈ 189 µM)

Compound: NYSTATIN
- MIC [3]: 100 µg/mL
- MIC [6]: 100 µg/mL

Compound: CC1(C)CC(=O)C2=C(C1)N(Nc1ccccc1)C(N)=C(C#N)C2c1cc2cc(Cl)ccc2nc1Cl (stereo not given)
- IC50 [1]: 0.21 µg/mL (≈ 0.416 µM)
- MIC [2]: 1000 µg/mL (≈ 1980 µM)
- MIC [3]: 1000 µg/mL (≈ 1980 µM)
- MIC [4]: 1000 µg/mL (≈ 1980 µM)
- inhibition at 6.25 µg/mL [5]: 5%
- MIC [6]: 1000 µg/mL (≈ 1980 µM)
- MIC [7]: 250 µg/mL (≈ 496 µM)
- MIC [8]: 1000 µg/mL (≈ 1980 µM)
- MIC [9]: 1000 µg/mL (≈ 1980 µM)
- MIC [10]: 200 µg/mL (≈ 396 µM)

Compound: CO[C@H]1/C=C/O[C@@]2(C)Oc3c(C)c(O)c4c(O)c(c(/C=N/N5CCN(C)CC5)c(O)c4c3C2=O)NC(=O)/C(C)=C\C=C\[C@H](C)[C@H](O)[C@@H](C)[C@@H](O)[C@@H](C)[C@H](OC(C)=O)[C@@H]1C [RIFAMPIN]
- inhibition at 6.25 µg/mL [5]: 98%

Compound: COc1ccc(NN2C(N)=C(C#N)C(c3cc4cc(C)ccc4nc3Cl)C3=C2CC(C)(C)CC3=O)cc1 (stereo not given)
- IC50 [1]: 0.54 µg/mL (≈ 1.05 µM)
- MIC [2]: 500 µg/mL (≈ 973 µM)
- MIC [3]: > 1000 µg/mL
- MIC [4]: 500 µg/mL (≈ 973 µM)
- inhibition at 6.25 µg/mL [5]: 3%
- MIC [6]: > 1000 µg/mL
- MIC [7]: 500 µg/mL (≈ 973 µM)
- MIC [8]: 100 µg/mL (≈ 195 µM)
- MIC [9]: 200 µg/mL (≈ 389 µM)
- MIC [10]: 250 µg/mL (≈ 486 µM)

Compound: COc1ccc(NN2C(N)=C(C#N)C(c3cc4ccccc4nc3Cl)C3=C2CC(C)(C)CC3=O)cc1 (stereo not given)
- IC50 [1]: 0.025 µg/mL (≈ 0.05 µM)
- MIC [2]: 250 µg/mL (≈ 500 µM)
- MIC [3]: > 1000 µg/mL
- MIC [4]: 250 µg/mL (≈ 500 µM)
- inhibition at 6.25 µg/mL [5]: 44%
- MIC [6]: > 1000 µg/mL
- MIC [7]: 200 µg/mL (≈ 400 µM)
- MIC [8]: 200 µg/mL (≈ 400 µM)
- MIC [9]: 500 µg/mL (≈ 1000 µM)
- MIC [10]: 250 µg/mL (≈ 500 µM)

Compound: CC1(C)S[C@@H]2[C@H](NC(=O)[C@H](N)c3ccccc3)C(=O)N2[C@H]1C(=O)O [AMPICILLIN]
- MIC [2]: 100 µg/mL (≈ 286 µM)
- MIC [4]: 250 µg/mL (≈ 715 µM)
- MIC [7]: 100 µg/mL (≈ 286 µM)
- MIC [8]: 100 µg/mL (≈ 286 µM)
- MIC [9]: 250 µg/mL (≈ 715 µM)
- MIC [10]: 100 µg/mL (≈ 286 µM)

Compound: COc1ccc(NN2C(N)=C(C#N)C(c3cc4cc(Cl)ccc4nc3Cl)C3=C2CC(C)(C)CC3=O)cc1 (stereo not given)
- IC50 [1]: 0.026 µg/mL (≈ 0.0486 µM)
- MIC [2]: 250 µg/mL (≈ 468 µM)
- MIC [3]: > 1000 µg/mL
- MIC [4]: 200 µg/mL (≈ 374 µM)
- inhibition at 6.25 µg/mL [5]: 22%
- MIC [6]: 100 µg/mL (≈ 187 µM)
- MIC [7]: 200 µg/mL (≈ 374 µM)
- MIC [8]: 250 µg/mL (≈ 468 µM)
- MIC [9]: 250 µg/mL (≈ 468 µM)
- MIC [10]: 250 µg/mL (≈ 468 µM)

Compound: CC1(C)CC(=O)C2=C(C1)N(Nc1ccc(F)cc1)C(N)=C(C#N)C2c1cc2ccccc2nc1Cl (stereo not given)
- IC50 [1]: 0.027 µg/mL (≈ 0.0553 µM)
- MIC [2]: 200 µg/mL (≈ 410 µM)
- MIC [3]: 1000 µg/mL (≈ 2050 µM)
- MIC [4]: 200 µg/mL (≈ 410 µM)
- inhibition at 6.25 µg/mL [5]: 62%
- MIC [6]: 1000 µg/mL (≈ 2050 µM)
- MIC [7]: 200 µg/mL (≈ 410 µM)
- MIC [8]: 500 µg/mL (≈ 1020 µM)
- MIC [9]: 500 µg/mL (≈ 1020 µM)
- MIC [10]: 200 µg/mL (≈ 410 µM)

Compound: CC1(C)CC(=O)C2=C(C1)N(Nc1ccc(F)cc1)C(N)=C(C#N)C2c1cc2cc(Cl)ccc2nc1Cl (stereo not given)
- IC50 [1]: 0.154 µg/mL (≈ 0.295 µM)
- MIC [2]: 125 µg/mL (≈ 239 µM)
- MIC [3]: > 1000 µg/mL
- MIC [4]: 500 µg/mL (≈ 957 µM)
- inhibition at 6.25 µg/mL [5]: 65%
- MIC [6]: 500 µg/mL (≈ 957 µM)
- MIC [7]: 500 µg/mL (≈ 957 µM)
- MIC [8]: 200 µg/mL (≈ 383 µM)
- MIC [9]: 100 µg/mL (≈ 191 µM)
- MIC [10]: 250 µg/mL (≈ 479 µM)

Compound: CC1(C)CC(=O)C2=C(C1)N(Nc1ccc(Br)cc1)C(N)=C(C#N)C2c1cc2cc(Cl)ccc2nc1Cl (stereo not given)
- IC50 [1]: 0.08 µg/mL (≈ 0.137 µM)
- MIC [2]: 250 µg/mL (≈ 429 µM)
- MIC [3]: 500 µg/mL (≈ 857 µM)
- MIC [4]: 250 µg/mL (≈ 429 µM)
- inhibition at 6.25 µg/mL [5]: 85%
- MIC [6]: 1000 µg/mL (≈ 1710 µM)
- MIC [7]: 250 µg/mL (≈ 429 µM)
- MIC [8]: 200 µg/mL (≈ 343 µM)
- MIC [9]: 250 µg/mL (≈ 429 µM)
- MIC [10]: 100 µg/mL (≈ 171 µM)

Compound: Cc1ccc(NN2C(N)=C(C#N)C(c3cc4cc(C)ccc4nc3Cl)C3=C2CC(C)(C)CC3=O)cc1 (stereo not given)
- IC50 [1]: 0.22 µg/mL (≈ 0.442 µM)
- MIC [2]: 500 µg/mL (≈ 1000 µM)
- MIC [3]: 500 µg/mL (≈ 1000 µM)
- MIC [4]: 250 µg/mL (≈ 502 µM)
- inhibition at 6.25 µg/mL [5]: 32%
- MIC [6]: 500 µg/mL (≈ 1000 µM)
- MIC [7]: 500 µg/mL (≈ 1000 µM)
- MIC [8]: 200 µg/mL (≈ 402 µM)
- MIC [9]: 200 µg/mL (≈ 402 µM)
- MIC [10]: 500 µg/mL (≈ 1000 µM)

Compound: Cc1ccc2nc(Cl)c(C3C(C#N)=C(N)N(Nc4ccc(F)cc4)C4=C3C(=O)CC(C)(C)C4)cc2c1 (stereo not given)
- IC50 [1]: 0.047 µg/mL (≈ 0.0936 µM)
- MIC [2]: 200 µg/mL (≈ 398 µM)
- MIC [3]: 1000 µg/mL (≈ 1990 µM)
- MIC [4]: 200 µg/mL (≈ 398 µM)
- inhibition at 6.25 µg/mL [5]: 33%
- MIC [6]: 1000 µg/mL (≈ 1990 µM)
- MIC [7]: 250 µg/mL (≈ 498 µM)
- MIC [8]: 250 µg/mL (≈ 498 µM)
- MIC [9]: 250 µg/mL (≈ 498 µM)
- MIC [10]: 250 µg/mL (≈ 498 µM)

Compound: CCn1cc(C(=O)O)c(=O)c2cc(F)c(N3CCNCC3)cc21 [NORFLOXACIN]
- MIC [2]: 10 µg/mL (≈ 31.3 µM)
- MIC [4]: 50 µg/mL (≈ 157 µM)
- MIC [7]: 10 µg/mL (≈ 31.3 µM)
- MIC [8]: 10 µg/mL (≈ 31.3 µM)
- MIC [9]: 100 µg/mL (≈ 313 µM)
- MIC [10]: 10 µg/mL (≈ 31.3 µM)
